In ChEMBL document CHEMBL3272012, “5-(Tetradecyloxy)-2-furancarboxylic acid and related hypolipidemic fatty acid-like alkyloxyarylcarboxylic acids” (J Med Chem, 1977):

Legend:
Rattus norvegicus [1] = assay: Hypolipidemic activity in Wistar rat assessed as reduction in plasma triglyceride level at 499 umol/kg/day administered through diet for 4 days; assay type: functional; conditions: 96 h
Procedure, shortened: (§1)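 Young male Wistar rats (initial weight 170-190 g), groups of six, fed compound mixed into Purina Lab Chow ad libitum for 4 or 10 days; daily dose calculated from food consumption and body weight. Bled by cardiac puncture; plasma cholesterol and triglycerides by automated procedures; percent reduction versus simultaneous untreated controls, Student's t test.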

Rattus norvegicus [2] = assay: Increase in liver weight in Wistar rat at 499 umol/kg/day administered through diet for 4 days; assay type: ADME, organism-based; conditions: in vivo, po, 96 h
Procedure, shortened: (§2)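 Male Wistar rats (170-190 g initial), groups of six, dosed via diet ad libitum for 4 or 10 days, daily dose from food consumption. Liver wet weight measured, expressed as g/100 g final body weight, compared with untreated controls run simultaneously.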

Rattus norvegicus [3] = assay: Hypolipidemic activity in Wistar rat assessed as reduction in plasma cholesterol level at 499 umol/kg/day administered through diet for 4 days; assay type: functional; conditions: 96 h
Procedure, shortened: (§3)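 Young male Wistar rats, 170-190 g initial weight, groups of six, given compound mixed thoroughly into Purina Lab Chow ad libitum for 4 or 10 days as stated. Daily dose calculated from food consumption and body weight. Bled by cardiac puncture at end of treatment; plasma cholesterol measured by automated procedure. Expressed as percent reduction versus simultaneous untreated control group; Student's t test.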

Rattus norvegicus [4] = assay: Hypolipidemic activity in Wistar rat assessed as reduction in plasma cholesterol level at 411 umol/kg/day administered through diet for 10 days; assay type: functional; conditions: 240 h
Procedure, shortened: (§4)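 Young male Wistar rats, 170-190 g at start, in groups of six, given compound mixed into Purina Lab Chow ad libitum for 4 or 10 days as stated. Daily dose was calculated from food consumption and body weight. Plasma was taken by cardiac puncture at the end and cholesterol measured by automated procedure. Results are % reduction versus a concurrent untreated control group, with Student's t test.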

Rattus norvegicus [5] = assay: Hypolipidemic activity in Wistar rat assessed as reduction in plasma triglyceride level at 411 umol/kg/day administered through diet for 10 days; assay type: functional; conditions: 240 h
Rattus norvegicus [6] = assay: Increase in cholesterol level in Wistar rat liver at 420 umol/kg/day administered through diet for 10 days; assay type: ADME, organism-based; conditions: in vivo, po, 240 h
Procedure, shortened: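 Male Wistar rats (170-190 g), six per group, given compound by admixture to lab chow ad libitum for 4 or 10 days, dose derived from food intake. Liver cholesterol determined by automated procedure, expressed as mg/g wet tissue, compared with an untreated control group by Student's t test.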

Rattus norvegicus [7] = assay: Hypolipidemic activity in Wistar rat assessed as reduction in plasma cholesterol level at 420 umol/kg/day administered through diet for 4 days; assay type: functional; conditions: 96 h; procedure, shortened: as §3
Rattus norvegicus [8] = assay: Increase in liver weight in Wistar rat at 420 umol/kg/day administered through diet for 4 days; assay type: ADME, organism-based; conditions: in vivo, po, 96 h; procedure, shortened: as §2
Rattus norvegicus [9] = assay: Hypolipidemic activity in Wistar rat assessed as reduction in plasma triglyceride level at 420 umol/kg/day administered through diet for 10 days; assay type: functional; conditions: 240 h; procedure, shortened: as §1
Rattus norvegicus [10] = assay: Hypolipidemic activity in Wistar rat assessed as reduction in plasma triglyceride level at 443 umol/kg/day administered through diet for 4 days; assay type: functional; conditions: 96 h; procedure, shortened: as §1
Rattus norvegicus [11] = assay: Hypolipidemic activity in Wistar rat assessed as reduction in plasma cholesterol level at 443 umol/kg/day administered through diet for 4 days; assay type: functional; conditions: 96 h; procedure, shortened: as §3
Rattus norvegicus [12] = assay: Increase in liver weight in Wistar rat at 449 umol/kg/day administered through diet for 4 days; assay type: ADME, organism-based; conditions: in vivo, po, 96 h
Rattus norvegicus [13] = assay: Hypolipidemic activity in Wistar rat assessed as reduction in plasma triglyceride level at 449 umol/kg/day administered through diet for 4 days; assay type: functional; conditions: 96 h
Rattus norvegicus [14] = assay: Hypolipidemic activity in Wistar rat assessed as reduction in plasma cholesterol level at 449 umol/kg/day administered through diet for 4 days; assay type: functional; conditions: 96 h; procedure, shortened: as §3
Rattus norvegicus [15] = assay: Hypolipidemic activity in Wistar rat assessed as reduction in plasma triglyceride level at 418 umol/kg/day administered through diet for 4 days; assay type: functional; conditions: 96 h; procedure, shortened: as §1
Rattus norvegicus [16] = assay: Hypolipidemic activity in Wistar rat assessed as reduction in plasma cholesterol level at 418 umol/kg/day administered through diet for 4 days; assay type: functional; conditions: 96 h; procedure, shortened: as §3
Rattus norvegicus [17] = assay: Increase in liver weight in Wistar rat at 418 umol/kg/day administered through diet for 4 days; assay type: ADME, organism-based; conditions: in vivo, po, 96 h; procedure, shortened: as §2
Rattus norvegicus [18] = assay: Hypolipidemic activity in Wistar rat assessed as reduction in plasma cholesterol level at 606 umol/kg/day administered through diet for 10 days; assay type: functional; conditions: 240 h; procedure, shortened: as §1
Rattus norvegicus [19] = assay: Hypolipidemic activity in Wistar rat assessed as reduction in plasma triglyceride level at 606 umol/kg/day administered through diet for 10 days; assay type: functional; conditions: 240 h
Rattus norvegicus [20] = assay: Increase in liver weight in Wistar rat at 606 umol/kg/day administered through diet for 10 days; assay type: ADME, organism-based; conditions: in vivo, po, 240 h
Rattus norvegicus [21] = assay: Hypolipidemic activity in Wistar rat assessed as reduction in plasma triglyceride level at 489 umol/kg/day administered through diet for 4 days; assay type: functional; conditions: 96 h
Rattus norvegicus [22] = assay: Hypolipidemic activity in Wistar rat assessed as reduction in plasma cholesterol level at 489 umol/kg/day administered through diet for 4 days; assay type: functional; conditions: 96 h; procedure, shortened: as §3
Rattus norvegicus [23] = assay: Hypolipidemic activity in Wistar rat assessed as reduction in plasma triglyceride level at 675 umol/kg/day administered through diet for 10 days; assay type: functional; conditions: 240 h
Rattus norvegicus [24] = assay: Increase in liver weight in Wistar rat at 675 umol/kg/day administered through diet for 10 days; assay type: ADME, organism-based; conditions: in vivo, po, 240 h
Rattus norvegicus [25] = assay: Hypolipidemic activity in Wistar rat assessed as reduction in plasma cholesterol level at 675 umol/kg/day administered through diet for 10 days; assay type: functional; conditions: 240 h; procedure, shortened: as §1
Rattus norvegicus [26] = assay: Hypolipidemic activity in Wistar rat assessed as reduction in plasma triglyceride level at 491 umol/kg/day administered through diet for 4 days; assay type: functional; conditions: 96 h
Rattus norvegicus [27] = assay: Hypolipidemic activity in Wistar rat assessed as reduction in plasma cholesterol level at 491 umol/kg/day administered through diet for 4 days; assay type: functional; conditions: 96 h; procedure, shortened: as §3
Rattus norvegicus [28] = assay: Increase in liver weight in Wistar rat at 491 umol/kg/day administered through diet for 4 days; assay type: ADME, organism-based; conditions: in vivo, po, 96 h
Rattus norvegicus [29] = assay: Increase in liver weight in Wistar rat at 374 umol/kg/day administered through diet for 4 days; assay type: ADME, organism-based; conditions: in vivo, po, 96 h; procedure, shortened: as §2
Rattus norvegicus [30] = assay: Hypolipidemic activity in Wistar rat assessed as reduction in plasma triglyceride level at 374 umol/kg/day administered through diet for 4 days; assay type: functional; conditions: 96 h; procedure, shortened: as §1
Rattus norvegicus [31] = assay: Hypolipidemic activity in Wistar rat assessed as reduction in plasma cholesterol level at 374 umol/kg/day administered through diet for 4 days; assay type: functional; conditions: 96 h; procedure, shortened: as §4
Rattus norvegicus [32] = assay: Hypolipidemic activity in Wistar rat assessed as reduction in plasma cholesterol level at 505 umol/kg/day administered through diet for 4 days; assay type: functional; conditions: 96 h; procedure, shortened: as §3
Rattus norvegicus [33] = assay: Increase in liver weight in Wistar rat at 505 umol/kg/day administered through diet for 4 days; assay type: ADME, organism-based; conditions: in vivo, po, 96 h
Rattus norvegicus [34] = assay: Hypolipidemic activity in Wistar rat assessed as reduction in plasma triglyceride level at 505 umol/kg/day administered through diet for 4 days; assay type: functional; conditions: 96 h
Rattus norvegicus [35] = assay: Hypolipidemic activity in Wistar rat assessed as reduction in plasma cholesterol level at 456 umol/kg/day administered through diet for 10 days; assay type: functional; conditions: 240 h; procedure, shortened: as §3
Rattus norvegicus [36] = assay: Hypolipidemic activity in Wistar rat assessed as reduction in plasma triglyceride level at 456 umol/kg/day administered through diet for 10 days; assay type: functional; conditions: 240 h

Compound `CCCCCCCCCCCCCCOc1ccc(C(C)=O)o1` has an inhibition in vivo at 499 µmol/kg (Rattus norvegicus [1]) of 21%, an Activity (Rattus norvegicus [2]) of 0% and an inhibition in vivo at 499 µmol/kg (Rattus norvegicus [3]) of 0%.

With `CCCCCCCCCCc1ccc(C(=O)CC(=O)OC)cc1` the inhibition in vivo at 411 µmol/kg (Rattus norvegicus [4]) was 30% and the inhibition in vivo at 411 µmol/kg (Rattus norvegicus [5]) was 69%.

`CCCCCCCCCCCCCCCCCCOc1ccc(C(=O)O)o1` gave an Activity (Rattus norvegicus [6]) of 18%, an inhibition in vivo at 420 µmol/kg (Rattus norvegicus [7]) of 18% and an Activity (Rattus norvegicus [8]) of 0%. It also gave an inhibition in vivo at 420 µmol/kg (Rattus norvegicus [9]) of 53%.

`CCCCCCCCCCCCCCSc1ccc(C(=O)O)o1` showed an inhibition in vivo at 443 µmol/kg (Rattus norvegicus [10]) of 62% and an inhibition in vivo at 443 µmol/kg (Rattus norvegicus [11]) of 18%.

In the case of `CCCCCCCCCCCCCCOc1ccc(C(=O)N(CC)CC)cc1`, the Activity (Rattus norvegicus [12]) is reported as 5%, the inhibition in vivo at 449 µmol/kg (Rattus norvegicus [13]) is reported as 0% and the inhibition in vivo at 449 µmol/kg (Rattus norvegicus [14]) is reported as 0%.

In the case of `CCCCCCCCCCCCCCOc1ccc(C(=O)OCC)cc1Cl`, the inhibition in vivo at 418 µmol/kg (Rattus norvegicus [15]) is reported as 0%, the inhibition in vivo at 418 µmol/kg (Rattus norvegicus [16]) is reported as 0% and the Activity (Rattus norvegicus [17]) is reported as 0%.

In the case of `CCCCCCc1ccc(C(=O)CC(=O)OC)cc1`, the inhibition in vivo at 606 µmol/kg (Rattus norvegicus [18]) is reported as 2%, the inhibition in vivo at 606 µmol/kg (Rattus norvegicus [19]) is reported as 35% and the Activity (Rattus norvegicus [20]) is reported as 2%.

`CCCCCCCCCCCC(=O)Nc1ccc(C(=O)OCC)cc1` gave an inhibition in vivo at 489 µmol/kg (Rattus norvegicus [21]) of 0% and an inhibition in vivo at 489 µmol/kg (Rattus norvegicus [22]) of 0%.

`CCCCCCOc1ccc(C(=O)O)cc1` gave an inhibition in vivo at 675 µmol/kg (Rattus norvegicus [23]) of 16%, an Activity (Rattus norvegicus [24]) of 1% and an inhibition in vivo at 675 µmol/kg (Rattus norvegicus [25]) of 6%.

Compound `CCCCCCCCCCCCCCOc1ccccc1C(=O)OC` has an inhibition in vivo at 491 µmol/kg (Rattus norvegicus [26]) of 0%, an inhibition in vivo at 491 µmol/kg (Rattus norvegicus [27]) of 0% and an Activity (Rattus norvegicus [28]) of 0%.

`CCCCCCCCCCCCCCCCOc1ccc(C(=O)CCC(=O)O)cc1` was tested, and the Activity (Rattus norvegicus [29]) was 0%, the inhibition in vivo at 374 µmol/kg (Rattus norvegicus [30]) was 42% and the inhibition in vivo at 374 µmol/kg (Rattus norvegicus [31]) was 15%.

`CCCCCCCCCCCCOc1cccc(C(=O)OC)c1` gave an inhibition in vivo at 505 µmol/kg (Rattus norvegicus [32]) of 7%, an Activity (Rattus norvegicus [33]) of 4% and an inhibition in vivo at 505 µmol/kg (Rattus norvegicus [34]) of 55%.

Compound `CCCCCCCCCCCCCCCCOc1ccccc1C(=O)CC(=O)OC` has an inhibition in vivo at 456 µmol/kg (Rattus norvegicus [35]) of 10% and an inhibition in vivo at 456 µmol/kg (Rattus norvegicus [36]) of 23%.
